Columns and labels:
[1] = Self-association by concentration-dependent UV–vis absorption; assay type: physicochemical; settings: for self-association by UV–vis, in words: concentration-dependent λmax, Tris buffer pH 7.4
In short: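 Absorption spectra recorded over a foldamer dilution series in 10 or 1 mm cuvettes. λmax plotted against concentration and fitted to a monomer-hexamer equilibrium, with monomer and hexamer λmax as fitted variables. Salt series run in 0.05 M Tris, pH 7.4, at varying NaCl, with all salt conditions fitted globally.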

[2] = Self-association by ITC heats of dilution; assay type: physicochemical; settings: dilution in TBS, 25 °C
In short: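 Heats of dilution at 25 °C. Foldamer at 1 mM in TBS (0.050 M Tris, 0.150 M NaCl, pH 7.4) injected serially into TBS in the calorimetric cell. Heat per injection taken from the integrated peak area, normalized over accumulated additions and plotted against final foldamer concentration. Fitted to a monomer-dimer-hexamer or monomer-hexamer model, depending on the foldamer.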

Row | self-assembly by ITC, in words [2] | pK(hex-mon) UV–vis ([1]; concentration dependence of λmax in TBS pH 7.4, monomer-hexamer fit, K in M5) | Substance | self-association by UV–vis, in words [1]
1 | – | – | (D-Cit-Sal)4-CONH2 [Compound 7] | did not appear to show significant dissociation
2 | very weak to no self-assembly | – | (Lys-Sal)4-COOH [Compound 2] | did not appear to associate at all over this concentration range
3 | – | <15 | (Lys-Sal)3-CONH2 [Compound 8] | did not show any spectral changes at concentrations as high as 500 μM
